Active and inactive are the calls of the source. The rule behind the calls is not given here.
How the values were obtained:
[1] = target: T1, Galactofuranosyltransferase GlfT2 (Mycobacterium tuberculosis) (UniProt O53585); experiment: Inhibition of Mycobacterium tuberculosis GlfT2 assessed as incorporation of [14C]Gal at 1 mM by scintillation counting
T1 sequence (whole entry): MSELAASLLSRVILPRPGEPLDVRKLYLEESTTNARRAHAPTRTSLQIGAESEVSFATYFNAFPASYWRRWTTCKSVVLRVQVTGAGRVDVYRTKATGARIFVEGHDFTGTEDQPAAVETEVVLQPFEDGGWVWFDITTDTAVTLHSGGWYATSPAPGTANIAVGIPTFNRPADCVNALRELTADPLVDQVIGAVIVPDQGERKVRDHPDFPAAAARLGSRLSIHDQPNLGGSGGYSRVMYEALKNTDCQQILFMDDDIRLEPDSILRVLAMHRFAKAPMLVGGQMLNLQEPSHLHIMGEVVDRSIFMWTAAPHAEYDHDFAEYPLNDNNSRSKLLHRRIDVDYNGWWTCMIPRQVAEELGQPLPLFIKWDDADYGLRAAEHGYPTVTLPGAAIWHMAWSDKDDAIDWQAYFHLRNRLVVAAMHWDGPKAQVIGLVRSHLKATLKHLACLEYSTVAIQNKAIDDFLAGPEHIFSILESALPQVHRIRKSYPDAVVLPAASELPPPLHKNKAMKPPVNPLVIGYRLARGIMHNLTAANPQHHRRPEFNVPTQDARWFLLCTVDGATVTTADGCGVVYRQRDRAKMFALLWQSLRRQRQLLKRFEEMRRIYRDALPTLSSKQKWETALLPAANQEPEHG

[2] = tested on: Escherichia coli; experiment: Inhibition of Escherichia coli recombinant C terminal His-tagged MurG expressed in Escherichia coli C43 assessed as inhibition of […] labelled lipid intermediate 2 formation at 1 mM over 15 mins by scintillation counting
[3] = Inhibition of Escherichia coli recombinant C terminal His-tagged MurG expressed in Escherichia coli C43 assessed as inhibition of [3H]UDPGlc labelled lipid intermediate 2 formation over 15 mins by scintillation counting
[4] = tested on: Escherichia coli; experiment: Antibacterial activity against Escherichia coli BL21 at 100 ug/ml after 24 hrs; assay type: functional, organism-based
Outline: (§1)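 LB broth culture grown overnight at 37 °C from a single colony, diluted to 2% in fresh LB and mixed 1:1 with sterile aqueous compound (200 μg/ml or 1 mg/ml solution) or water. Incubated at 37 °C, growth followed by OD595 at 3, 6 and 24 h.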

[5] = tested on: Bacillus subtilis; experiment: Antibacterial activity against Bacillus subtilis W23 at 100 ug/ml after 24 hrs; assay type: functional, organism-based; outline: as §1
[6] = tested on: Pseudomonas putida; experiment: Antibacterial activity against Pseudomonas putida ATCC 33015 at 100 ug/ml after 24 hrs; assay type: functional, organism-based; outline: as §1

SMILES | inhibition [1] | other results
COc1ccccc1[C@H]1N[C@@](C)(COC(=O)CCC(=O)OC[C@H]2O[C@@H](n3ccc(=O)[nH]c3=O)[C@H](O)[C@@H]2O)[C@H]2C(=O)N(c3ccccc3)C(=O)[C@@H]12 (mixture of isomers) | 0% | 
COC(=O)[C@@H]1[C@@H]2C(=O)N(CC(=O)NC[C@H]3O[C@@H](n4ccc(=O)[nH]c4=O)[C@H](O)[C@@H]3O)C(=O)[C@@H]2N[C@@H]1c1ccccc1 | 80% | inhibition [2]: 0%
COc1ccccc1[C@H]1N[C@@](C)(C(=O)N2CCC[C@H]2C(=O)NC[C@H]2O[C@@H](n3ccc(=O)[nH]c3=O)[C@H](O)[C@@H]2O)[C@H]2C(=O)NC(=O)[C@@H]12 |  | IC50 [3]: > 5 mM
COc1ccccc1[C@H]1N[C@@](C)(C(=O)NCC(=O)NC[C@H]2O[C@@H](n3ccc(=O)[nH]c3=O)[C@H](O)[C@@H]2O)[C@H]2C(=O)N(c3ccccc3)C(=O)[C@@H]12 (mixture of isomers) | 0% | Activity [4]: inactive; Activity [5]: inactive; Activity [6]: inactive
COC(=O)[C@@H]1[C@@H]2C(=O)N(CC(=O)NC[C@H]3O[C@@H](n4ccc(=O)[nH]c4=O)[C@H](O)[C@@H]3O)C(=O)[C@@H]2N[C@@H]1c1ccccc1OC | 0% | inhibition [2]: 0%
COC(=O)[C@H]1[C@@H](c2ccccc2OC)N[C@@](C)(C(=O)NCC(=O)NC[C@H]2O[C@@H](n3ccc(=O)[nH]c3=O)[C@H](O)[C@@H]2O)[C@@H]1C(=O)OC (mixture of isomers) | 0% | IC50 [3]: > 5 mM
COC(=O)[C@@H]1[C@@H]2C(=O)N(CC(=O)NC[C@H]3O[C@@H](n4ccc(=O)[nH]c4=O)[C@H](O)[C@@H]3O)C(=O)[C@@H]2N[C@@H]1c1ccc(OC)c(OC)c1 | 0% | IC50 [3]: 4 mM
COC(=O)[C@H]1[C@@H](c2ccccc2OC)N[C@@](C)(C(=O)N2CCC[C@H]2C(=O)NC[C@H]2O[C@@H](n3ccc(=O)[nH]c3=O)[C@H](O)[C@@H]2O)[C@@H]1C(=O)OC (mixture of isomers) | 0% | 
COc1ccccc1[C@H]1N[C@@](C)(COC(=O)CC(=O)OC[C@H]2O[C@@H](n3ccc(=O)[nH]c3=O)[C@H](O)[C@@H]2O)[C@H]2C(=O)N(c3ccccc3)C(=O)[C@@H]12 | 0% | 
COC(=O)[C@H]1[C@@H](c2ccccc2OC)N[C@@](C)(C(=O)N2CCC[C@H]2C(=O)NC[C@H]2O[C@@H](n3ccc(=O)[nH]c3=O)[C@H](O)[C@@H]2O)[C@H]1C(=O)OC | 0% | 
COc1cccc([C@H]2N[C@@](C)(C(=O)NCC(=O)NC[C@H]3O[C@@H](n4ccc(=O)[nH]c4=O)[C@H](O)[C@@H]3O)[C@H]3C(=O)N(c4ccccc4)C(=O)[C@@H]23)c1OC | 0% | 
COC(=O)[C@@H]1[C@H]2C(=O)N(CC(=O)NC[C@H]3O[C@@H](n4ccc(=O)[nH]c4=O)[C@H](O)[C@@H]3O)C(=O)[C@@H]2N[C@@H]1c1ccccc1OC | 0% | inhibition [2]: 22%
COC(=O)[C@@H]1[C@@H]2C(=O)N(CC(=O)NC[C@H]3O[C@@H](n4ccc(=O)[nH]c4=O)[C@H](O)[C@@H]3O)C(=O)[C@@H]2N[C@@H]1c1cccc(OC)c1OC |  | inhibition [2]: 0%
C[C@@]1(C(=O)NCC(=O)NC[C@H]2O[C@@H](n3ccc(=O)[nH]c3=O)[C@H](O)[C@@H]2O)N[C@H]([C@H](O)CO)[C@@H]2C(=O)N(c3ccccc3)C(=O)[C@@H]21 | 0% | 
